Here are results for 2 compounds from ChEMBL document CHEMBL3817772, “Design, Synthesis, and Biological Evaluations of Hydroxypyridonecarboxylic Acids as Inhibitors of HIV Reverse Transcriptase Associated RNase H” (J Med Chem, 2016).

The structures appear in SMILES notation. A value given as a limit tells only on which side of the number the result lay.

The subject of series [1] is Human immunodeficiency virus 1. As to the kind of experiment: Inhibition of HIV-1 RT-RNase H domain expressed in Escherichia coli JM109 at 30 uM using HTS-1 as substrate preincubated with substrate for 10 mins followed by compound/MgCl2 addition incubated for 10 mins by fluorescence-based assay. The method, boiled down:
(§1)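 Order-of-addition RNase H assay, HIV-1 RT in this format. Final conditions: 100 nM RT, 250 nM HTS-1 RNA/DNA duplex, 6 mM MgCl2, 30 µM inhibitor, 1% DMSO. RT is pre-incubated 10 min at 37 °C with the specified components. Missing components are then added and the reaction runs 10 min at 37 °C. Fluorescence signal is corrected against a DMSO-only control. Mean ± SD of two independent experiments.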

In series [2] the test system is Human immunodeficiency virus 1. The experiment in a line: Inhibition of HIV-1 RT-RNase H domain expressed in Escherichia coli JM109 at 30 uM using HTS-1 as substrate preincubated with substrate for 10 mins followed by compound/MgCl2 addition incubated for 2 mins by fluorescence-based assay. The method, boiled down: (§2)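 Excess-RT order-of-addition RNase H assay. RT is pre-incubated 10 min at 37 °C with inhibitor or with substrate. Remaining components are added and the reaction runs 2 min at 37 °C. Fluorescence is DMSO-control corrected. Mean ± SD of two independent experiments.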

Series [3] deals with Human immunodeficiency virus 1. As to the kind of experiment: Inhibition of HIV-1 RT-RNase H domain expressed in Escherichia coli JM109 at 30 uM using HTS-1 as substrate preincubated for 10 mins followed by substrate/MgCl2 addition incubated for 10 mins by fluorescence-based assay. The method, boiled down:
as §1

Series [4] deals with Human immunodeficiency virus 1. As to the kind of experiment: Inhibition of HIV-1 RT-RNase H domain expressed in Escherichia coli JM109 at 30 uM using HTS-1 as substrate preincubated with compound/substrate for 10 mins followed by MgCl2 addition incubated for 10 mins by fluorescence-based assay. The gist of the method:
as §1

Series [5] is described as follows: Cytotoxicity against human HeLa P4/R5 cells up to 25 uM. It counts as cell-based.
The subject of series [6] is Human immunodeficiency virus 1. As to the kind of experiment: Inhibition of HIV-1 RT-RNase H domain expressed in Escherichia coli JM109 at 30 uM using HTS-1 as substrate preincubated with compound and MgCl2 for 10 mins followed by substrate addition incubated for 10 mins by fluorescence-based assay. The gist of the method: as §1
Series [7] deals with Human immunodeficiency virus 1. As to the kind of experiment: Inhibition of HIV-1 RT-RNase H domain expressed in Escherichia coli JM109 at 30 uM using HTS-1 as substrate preincubated for 10 mins followed by substrate/MgCl2 addition incubated for 2 mins by fluorescence-based assay. The method, boiled down:
as §2

Series [8] deals with Human immunodeficiency virus 1. The experiment in a line: Antiviral activity against HIV-1 infected in human HeLa P4/R5 cells assessed as inhibition of virus replication pretreated for 16 hrs followed by infection measured after 48 hrs by fluorescence-based beta-galactosidase detection assay. It counts as functional, organism-based. The method, boiled down: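 P4R5 indicator cells (CD4, CXCR4, CCR5; HIV LTR-driven β-galactosidase reporter) seeded at 5×10^3 per well in DMEM/10% FBS with puromycin 0.5 µg/ml. Drug exposure 16 h, then HIV infection and a further 48 h. Infection read by fluorescence-based β-galactosidase detection. Triplicate data points; EC50 taken from dose-response.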

Series [9] concerns the target Human immunodeficiency virus type 1 reverse transcriptase (Human immunodeficiency virus 1, UniProt Q72547). As to the kind of experiment: Inhibition of HIV-1 RT RNA-dependent DNA polymerase activity expressed in Escherichia coli JM109 using [3H]TTP/ poly(rA)-oligo(dT)16 as substrate incubated for 20 mins by liquid scintillation spectrometric analysis. The gist of the method: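 RNA-dependent DNA polymerase reaction in 50 mM Tris-HCl pH 7.4 (37°C), 60 mM KCl, 5 mM MgCl2, with 10 µM [3H]-TTP and 40 nM poly(rA)-oligo(dT)16. Started with 10 nM RT, 20 min at 37°C. Quenched in ice-cold 10% TCA plus 20 mM sodium pyrophosphate, glass-fiber filtered, washed with TCA and ethanol. Incorporation counted by liquid scintillation.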

Series [10] in a line: Inhibition of HIV-1 RT-RNase H activity expressed in Escherichia coli JM109 using RNA 5'-end directed cleavage measuring HTS-3 as substrate by fluorescence-based assay. Set-up: species or system Human immunodeficiency virus 1. The method, boiled down: (§3)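 RT RNase H cleavage of fluorescein/Dabcyl-labelled RNA/DNA duplexes, with substrate in excess over RT. HTS-1 probes internal cleavage, HTS-2 DNA 3'-end-directed cleavage, and HTS-3 (fluorescein RNA annealed to Dabcyl DNA) RNA 5'-end-directed cleavage.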

Series [11] is described as follows: Inhibition of HIV-1 RT-RNase H activity expressed in Escherichia coli JM109 using internal cleavage measuring HTS-1 as substrate by fluorescence-based assay. Further details: species or system Human immunodeficiency virus 1. The method, boiled down:
as §3

A short description of series [12]: Inhibition of HIV-1 RT-RNase H activity expressed in Escherichia coli JM109 using DNA 3'-end directed cleavage measuring HTS-2 as substrate by fluorescence-based assay. Further details: species or system Human immunodeficiency virus 1. The method, boiled down: as §3
A short description of series [13]: Inhibition of HIV-1 RT-RNase H domain fragment expressed in Escherichia coli by fluorescence-based assay. Further details: species or system Human immunodeficiency virus 1.
In series [14] the target is Human immunodeficiency virus type 1 integrase (Human immunodeficiency virus 1, UniProt Q7ZJM1, C280S/F185K). The experiment in a line: Inhibition of full-length HIV-1 integrase F185K/C280S double mutant strand transfer activity expressed in Escherichia coli BL21(DE3) using oligo DNA as substrate preincubated for 10 mins followed by substrate addition incubated for 30 mins by plate reader analysis.
Human immunodeficiency virus type 1 integrase, sequence (Q7ZJM1 entry or part of it C280S/F185K): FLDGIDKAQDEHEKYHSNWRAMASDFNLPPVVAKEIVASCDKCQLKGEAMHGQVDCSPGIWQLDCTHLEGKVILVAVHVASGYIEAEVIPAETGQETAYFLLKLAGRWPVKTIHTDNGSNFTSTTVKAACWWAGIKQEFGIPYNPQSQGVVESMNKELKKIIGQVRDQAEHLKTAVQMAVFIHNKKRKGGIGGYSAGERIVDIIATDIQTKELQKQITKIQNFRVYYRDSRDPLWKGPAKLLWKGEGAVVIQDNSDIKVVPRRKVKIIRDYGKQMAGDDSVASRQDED

Usually inhibition stands for the relative decrease from the control value, in per cent. One may read the CC50 as the concentration giving 50% cytotoxicity. A lower CC50 goes with greater toxicity to the cells. Broadly, the EC50 is the midpoint of the concentration-response curve. Consider `O=C(O)c1cn(Cc2cccc3ccccc23)cc(O)c1=O`, for which the inhibition in series [1] came to 28%; in [2], 61%; in series [3], 58%; in series [4] it was 35%; in series [6], 51%; in series [7], 82%. Also, the inhibition result in series [8] was “Dose-dependent effect”. In addition, the CC50 in series [5] is > 25000 nM. Moreover, the EC50 in series [8] (Human immunodeficiency virus 1, P4/R5) is 10000 nM.

A word on the IC50: it is the concentration at which inhibition is half-maximal. Regarding `O=C(O)c1cn(Cc2ccc(-c3ccccc3)cc2)cc(O)c1=O`, the 50% inhibitory concentration (IC50) in [9] turned out to be 2200 nM; in [10], 2900 nM; in series [11], 2500 nM; in series [12], 2800 nM; in series [13], 1800 nM; in series [14], 22000 nM. For the same compound, the inhibition is 21% in series [1]; 59% in [2]; 68% in series [3]; 37% in series [4]; 36% in [6]; 78% in series [7].
